Bioassay records: PubChem, several laboratories
A selection: hits, their analogues and other compounds. The true share with any hit is near 2.6%.
SKN-1 inh: suppressors of acrylamide-induced Pgst-4::GFP reporter in worms, primary screen, SKN-1 inhibitor project, whole organism, uHTS, GFP/RFP fluorescence ratio, strain VP596 | actives 0.49% (n = 360,000) | C. elegans VP596 Pgst-4::GFP/RFP ratio, 24 h | AID 624304, 2012 | inhibition, % at 21.8 µM;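 active = interference check ratio from 0.5 to 1.5 plus GFP to RFP signal ratio inhibition reaching or exceeding a fixed threshold, cut at about 30% in these data, passing the limit was not always enough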
Myeloid diff MLP: induction of myeloid progenitor differentiation, primary screen, cell-based, flow cytometry, MLPCN library; calls only at 10 µM; actives 1% (n = 360,000); AID 624256, 2012; ER-HoxA9 myeloid progenitors, lysozyme-GFP differentiation;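 active = normalized GFP-positive differentiation at or above the plate's own cutoff, the solvent-only control mean plus 3 SD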;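 also: cells exposed to compound for four days before flow analysis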
T cell modulator: modulators of CD8 T cell-vesicle binding, primary screen, mouse 2C CD8+ T cells, flow cytometry; 2C CD8+ T cell-vesicle binding; active compounds read low; response (vesicle binding), % at 7 µM; actives 0.068% (n = 330,000); AID 2052, 2009;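 active = response, share of CD8 T cells binding vesicles, and their 90th percentile fluorescence all below set limits, cut at about 80% in these data, passing the limit was not always enough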;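 also: values below 100% mean blocked vesicle binding to the CD8+ T cells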
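Assay system: 2C TCR transgenic mouse naive CD8+ T cells, MACS-purified | Read-out: CD8+ gate FL2 mean fluorescence as % of same-row positive control | Signal: High-throughput flow cytometry with anti-B7-1 and anti-CD8 staining | Timing: Binding step 1.5 h, 37 °C, antibody labelling 20 min, ice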
Rce1 inh: yeast Rce1p protease inhibitors, primary screen, biochemical, fluorescence, cell-free homogeneous | CAAX prenyl protease 2 (Saccharomyces cerevisiae (strain ATCC 204508 / S288c)), Q03530 | yeast membranes, quenched prenylated peptide cleavage fluorescence | calls only | actives 0.27% (n = 290,000);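 active = fall in fluorescence gain of 50% or more versus controls, with final raw signal at or below 3038400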
Target sequence (Q03530 whole entry, looked up): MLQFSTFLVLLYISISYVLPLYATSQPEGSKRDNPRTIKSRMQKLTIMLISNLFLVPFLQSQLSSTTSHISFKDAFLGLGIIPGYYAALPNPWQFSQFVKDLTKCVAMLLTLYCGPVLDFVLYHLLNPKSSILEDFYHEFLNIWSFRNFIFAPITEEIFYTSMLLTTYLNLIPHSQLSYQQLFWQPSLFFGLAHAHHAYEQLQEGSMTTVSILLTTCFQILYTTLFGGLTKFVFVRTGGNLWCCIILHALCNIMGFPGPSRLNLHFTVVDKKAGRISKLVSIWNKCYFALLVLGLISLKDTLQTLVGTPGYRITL
Rin1-Abl PPI inh: inhibitors of Rin1-Abl protein binding, primary screen, biochemical, TR-FRET; Tyrosine-protein kinase ABL1 (Homo sapiens) + Ras and Rab interactor 1 (Homo sapiens), …; inhibition, % at 7.35 µM; actives 0.4% (n = 360,000); in the data active = inhibition above about 5%, passing the limit was not always enough
GRK2 inh: compounds blocking aptamer binding on GRK2 – biochemical, human GRK2, bead flow cytometry, HTS, primary screen; AID 488847, 2010; actives 0.59% (n = 330,000); FAM-aptamer displacement from GRK2; inhibition of aptamer binding, % at 10 µM; Beta-adrenergic receptor kinase 1 (Homo sapiens), P25098;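 active = inhibition of aptamer binding above 40%, roughly 3 SD of noise, on plates passing a quality check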;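 also: median bead fluorescence of bound FAM aptamer so fluorescent compounds give negative values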
Hits are given with their value; - = inactive; ? = inconclusive; . = not tested or not shown; + = active, no number.

SMILES	SKN-1 inh	Myeloid diff MLP	T cell modulator	Rce1 inh	Rin1-Abl PPI inh	GRK2 inh
COc1ccccc1CN1C[C@@H]2C[C@@H](c3ccc(C)cc3)N3CCC[C@@]23C1=O	-	-	-	-	-	-
COC(=O)c1cc2ccccc2c(-c2c(OC)c(C(=O)OC)cc3ccccc23)c1OC	-	+	-	-	-	-
CCOc1ccc(CN(C)C(=O)[C@H](Cc2ccccc2)NC(=O)OCc2ccccc2)cc1OC	-	+	-	-	-	-
NS(=O)(=O)c1ccc(NC(=O)/C=C/c2cn(-c3ccccc3)nc2-c2cccc(Cl)c2)cc1	-	-	-	+	-	-
N#Cc1cccc(NC(=O)CSc2ccc3c4c(cccc24)C(=O)c2ccccc2-3)c1	-	+	-	-	-	-
CCCCNC(=O)N(O)C1N(/N=C/c2cccs2)C(=S)SC1(C)C (centres undefined)	-	-	-	-	-	-
O=C(Nc1cc([N+](=O)[O-])ccc1Cl)C(Sc1ccccc1)c1ccccc1 (centres undefined)	-	-	-	-	-	-
O=C(COC(=O)COc1ccccc1[N+](=O)[O-])Nc1ccc2c(c1)OCO2	-	-	-	.	-	-
COc1ccc(/C=C(\C#N)C(=O)NCCc2ccccc2)cc1OCc1ccccc1	-	-	-	-	-	-
CC(C)Nc1nnc(SCC(=O)N2CCN(C(=O)c3ccco3)CC2)s1	-	-	-	.	-	-
[O-]C1=N/[N+](=C/c2ccccc2)CC1	-	-	-	-	-	-
O=C1/C(=C/N(C(=O)c2ccco2)c2ccc(Br)cc2)Sc2ccccc21	38	-	-	-	-	-
CC(C)CC1(C)NC(=O)N(CC(=O)N2C(C)CCCC2C)C1=O (centres undefined)	-	-	-	.	-	-
Cc1c(C)n(C)c2ccc(C(=O)NCCCN3CCCCC3C)cc12 (centres undefined)	-	-	-	-	-	-
CCN(CC(=O)Nc1ccc2c(c1)OCCO2)C(=O)c1cc(S(=O)(=O)N2CCOCC2)ccc1F	-	-	.	.	-	.
CCOC(=O)c1c(NC(=O)CCS(=O)(=O)c2ccccc2)sc2c1CCN(C(C)C)C2	-	?	-	-	-	-
O=C(N/N=C/c1cn(-c2ccccc2)nc1-c1cc2ccccc2o1)c1ccncc1	-	+	-	-	-	-
O=C1CC(/C=C/c2ccco2)=Nc2ccccc2N1	-	+	-	-	-	-
CCCCOC(=O)c1ccc(NC(=O)C(=O)NCc2ccncc2)cc1	-	-	0.0	-	-	-
c1csc(-c2cn3ccc4ccccc4c3n2)c1	39.4	-	-	-	-	-
CN1CCN(C(=O)c2cccc(-c3ccc4nncn4c3)c2)CC1	-	-	.	.	-	.
O=C(Nc1cccc(Oc2ccccc2)c1)C1Cc2c(-c3ccc4c(c3)OCO4)ccnc2O1 (centres undefined)	36	-	.	.	-	.
COc1ccc(CC(=O)NC(C)c2nnc(SCCOc3ccc(OC)cc3)n2C)cc1 (centres undefined)	-	+	-	.	-	-
CCOc1ccc(CCNC(=O)CN(C)S(=O)(=O)c2cccc3nsnc23)cc1OCC	-	-	-	-	-	-
CC(C)N1CCc2c(sc(NC(=O)c3ccc(S(=O)(=O)N4CCOCC4)cc3)c2C#N)C1	-	+	-	-	-	-
SMILES	SKN-1 inh	Myeloid diff MLP	T cell modulator	Rce1 inh	Rin1-Abl PPI inh	GRK2 inh
CCOC(=O)CN(C(=O)COC(=O)C1(c2ccccc2)CC1)c1ccc(F)cc1	-	-	-	-	-	-
O=c1oc(Nc2cccc(Cl)c2)nc2ccccc12	-	-	-	-	-	-
Cc1ccc(S(=O)(=O)N2CCN(C(=O)C(Cc3ccccc3)NC(=O)c3ccccc3)CC2)cc1 (centres undefined)	-	-	-	.	-	-
O=C(CNC(=O)c1ccc(Br)o1)OCc1ccc(Br)cc1	-	-	-	.	-	-
CC1(C(=O)Nc2ccc3c(c2)OCCO3)CCC(=O)N1CCOc1ccccc1 (centres undefined)	-	-	.	.	-	.
FCCCOc1ccc(/C=N/OCc2ccc(Cl)cc2)cc1	41.6	-	-	-	-	-
CCOc1ccc(NC(=S)N2CCCN(Cc3cc(C)ccc3C)C2)cc1	-	-	-	-	-	-
C=C(C)C(=O)Nc1cccc(C2=NOC3(C2)C[C@@H](C(N)=O)N(C(=O)/C(C)=C/C)C3)c1 (some centres undefined)	-	-	-	-	-	94
